Calls of active or inactive are those of the source. No cut-off for these calls is given here.
Assays:
[1] = system: T-cell; assay: Immunosuppressive activity in mouse T cells assessed as inhibition of ConA-induced cell proliferation at 0.05 to 0.8 mM; assay type: functional, cell-based
How it was run: (§1)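 Murine splenocytes with ConA-induced T-cell proliferation; the read-out is percent inhibition of proliferation. Cyclosporine A serves as the reference. Results are given as mean ± SD, n = 3.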

[2] = Immunosuppressive activity in mouse T cells assessed as inhibition of ConA-induced cell proliferation at 100 uM; assay type: functional; how it was run: as §1
[3] = Immunosuppressive activity in mouse T cells assessed as inhibition of ConA-induced cell proliferation at 50 uM; assay type: functional; how it was run: as §1
[4] = Toxicity against mouse lymphocytes assessed as cell viability at 50 uM; assay type: cell-based, Lymphocyte; conditions: read-out: Activity
[5] = system: B; assay: Immunosuppressive activity in mouse B cells assessed as inhibition of LPS-induced cell proliferation at 0.05 to 0.8 mM; assay type: functional, cell-based
How it was run: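 Murine splenocytes with LPS-induced B-cell proliferation; the read-out is percent inhibition of proliferation.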

| Compound | inhibition [1] | inhibition at 100 µM [2] [%] | inhibition at 50 µM [3] [%] | viability at 50 µM [4] [%] | inhibition [5] |
| --- | --- | --- | --- | --- | --- |
| CC1=C([C@H](C)CO)C[C@@]2(O)[C@@]3(C)CC(=O)O[C@H]([C@]4(O)[C@H](C)CC[C@@]43O)[C@@]12O | Dose-dependent effect | 94.5 | 86.1 | 105 | Dose-dependent effect |
| CC1=C(C(C)C)C[C@@]2(O)[C@@]3(CO[C@@H]4O[C@H](CO)[C@@H](O)[C@H](O)[C@H]4O)CC(=O)O[C@H]([C@]4(O)[C@H](C)CC[C@@]43O)[C@@]12O | inactive |  |  |  | inactive |
| CC1=C([C@H](C)CO)C[C@@]2(O)[C@@]3(C)CC(=O)O[C@@H]4[C@@H](C)CC[C@@]3(O)[C@@]4(O)[C@@]12O | Dose-dependent effect |  | 58.8 | 97.8 | Dose-dependent effect |
| C/C=C/C[C@@H](C)[C@@H](O)[C@H]1C(=O)N[C@@H](CC)C(=O)N(C)CC(=O)N(C)[C@@H](CC(C)C)C(=O)N[C@@H](C(C)C)C(=O)N(C)[C@@H](CC(C)C)C(=O)N[C@@H](C)C(=O)N[C@H](C)C(=O)N(C)[C@@H](CC(C)C)C(=O)N(C)[C@@H](CC(C)C)C(=O)N(C)[C@@H](C(C)C)C(=O)N1C [CYCLOSPORINE] |  | 101 |  |  |  |
